Source: ChEMBL document CHEMBL1149314, “Synthesis of AZT 5'-triphosphate mimics and their inhibitory effects on HIV-1 reverse transcriptase” (J Med Chem, 2004)

Assays:
[1] = Inhibition of HIV1 reverse transcriptase; set-up: species or system Human immunodeficiency virus 1
Method in brief: (§1)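 HIV reverse transcriptase (type B, 66 kDa subunit) at 2 nM with 1 µg/mL primed poly(A) RNA and 5 µM dTTP, in 50 mM Tris-HCl pH 8.1, 6.5 mM MgCl2, 100 mM NaCl and 10 mM DTT. Compounds were tested up to 500 µM final. Reactions were started with enzyme, run 10 min at 37 °C and stopped with EDTA. DNA was read by PicoGreen fluorescence (ex 480/em 538 nm), with no-enzyme or no-dTTP blanks. Percent inhibition was blank-corrected; Ki came from titration fitted to a competitive model.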

Serum = assay: (§2) Stability in fetal calf serum at 500 uM at 37 degC; format: ADME, cell-free, Bos taurus; details: cattle, serum, 500 µM
Method in brief: (§3)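 Fetal calf serum at 10% v/v final, with 500 µM nucleotide mimic in 50 mM Tris-HCl pH 7.4 and 0.1 mM MgCl2, at 37 °C. Timed aliquots were quenched in cold methanol, extracted, dried and run on ion-pair reverse-phase HPLC. Half-life came from remaining parent through 48 h, given as >48 h if over 50% remained; unmodified nucleoside triphosphates were positive controls.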

[2] = as §2; format: ADME, cell-free, Bos taurus; details: cattle, fetal calf serum; method in brief: as §3
[3] = tested on: Human immunodeficiency virus 1; assay: Inhibition of HIV1 reverse transcriptase at 0.5 uM; method in brief: as §1
[4] = Stability in CEM cell extract; format: ADME; details: human, CEM (CCRF-CEM) cell extract
Method in brief: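 Clarified lysate of CEM cells (10^7 cells per 100 µL Tris/glycerol/Triton buffer, freeze-thaw lysed) at 50% v/v, with 500 µM nucleotide mimic in 50 mM Tris-HCl pH 7.4 and 0.1 mM MgCl2, at 37 °C. Samples were taken from 0 to 48 h into cold methanol, dried and analysed by ion-pair reverse-phase HPLC. Half-life came from remaining parent, given as >48 h if over 50% remained intact; unmodified NTPs were controls.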

| SMILES | Ki [1] | further results |
| --- | --- | --- |
| CCNP(=O)(O)C(F)(F)P(=O)(O)OP(=O)(O)OC[C@@H]1O[C@H](n2cc(C)c(=O)[nH]c2=O)C[C@H]1N=[N+]=[N-] | 415 nM | – |
| COP(=O)(O)C(F)(F)P(=O)(O)OP(=O)(O)OC[C@@H]1O[C@H](n2cc(C)c(=O)[nH]c2=O)C[C@H]1N=[N+]=[N-] | 597 nM | – |
| BP(=O)(OC[C@@H]1O[C@H](n2cc(C)c(=O)[nH]c2=O)C[C@H]1N=[N+]=[N-])OP(=O)(O)C(F)(F)P(=O)(O)O (single isomer, unassigned; diastereomer II) | 4560 nM | – |
| BP(=O)(OC[C@@H]1O[C@H](n2cc(C)c(=O)[nH]c2=O)C[C@H]1N=[N+]=[N-])OP(=O)(O)C(Cl)(Cl)P(=O)(O)O (single isomer, unassigned) | 93 nM | t1/2 (Serum): 45 h |
| Cc1cn([C@H]2C[C@H](N=[N+]=[N-])[C@@H](COP(=O)(O)OP(=O)(O)OP(=O)(O)O)O2)c(=O)[nH]c1=O [ZIDOVUDINE TRIPHOSPHATE] | 8.4 nM | half-life at 500 µM [2]: 120 min |
| Cc1cn([C@@H]2C[C@@H](N=[N+]=[N-])[C@H](COP(=O)(O)C(F)(F)P(=O)(O)OP(=O)(O)c3ccccc3)O2)c(=O)[nH]c1=O | – | inhibition [3]: 11.5% |
| Cc1cn([C@@H]2C[C@@H](N=[N+]=[N-])[C@H](COP(=O)(O)OP(=O)(O)C(F)(F)P(=O)(O)O)O2)c(=O)[nH]c1=O | 41 nM | – |
| CNP(=O)(O)C(F)(F)P(=O)(O)OP(=O)(O)OC[C@@H]1O[C@H](n2cc(C)c(=O)[nH]c2=O)C[C@H]1N=[N+]=[N-] | 124 nM | – |
| Nc1ncnc2c1ncn2[C@@H]1O[C@H](COP(=O)(O)OP(=O)(O)OP(=O)(O)O)[C@@H](O)[C@H]1O [ADENOSINE TRIPHOSPHATE] | – | half-life at 500 µM [2]: 120 min |
| Cc1cn([C@@H]2C[C@@H](N=[N+]=[N-])[C@H](COP(=O)(O)OP(=O)(O)C(F)(F)P(=O)(O)Oc3ccccc3)O2)c(=O)[nH]c1=O | 303 nM | – |
| BP(=O)(OC[C@@H]1O[C@H](n2cc(C)c(=O)[nH]c2=O)C[C@H]1N=[N+]=[N-])OP(=O)(O)C(F)P(=O)(O)O (single isomer, unassigned; diastereomer IV) | – | inhibition [3]: 49% |
| BP(=O)(OC[C@@H]1O[C@H](n2cc(C)c(=O)[nH]c2=O)C[C@H]1N=[N+]=[N-])OP(=O)(O)OP(=O)(O)O (single isomer, unassigned; form 2) | – | half-life at 500 µM [2]: 360 min |
| BP(=O)(OC[C@@H]1O[C@H](n2cc(C)c(=O)[nH]c2=O)C[C@H]1N=[N+]=[N-])OP(=O)(O)C(F)P(=O)(O)O (single isomer, unassigned) | 27 nM | – |
| BP(=O)(OC[C@@H]1O[C@H](n2cc(C)c(=O)[nH]c2=O)C[C@H]1N=[N+]=[N-])OP(=O)(O)OP(=O)(O)O (single isomer, unassigned; form 1) | 9.6 nM | t1/2 (Serum): 6 h |
| Cc1cn([C@H]2C[C@H](O)[C@@H](COP(=O)(O)OP(=O)(O)OP(=O)(O)O)O2)c(=O)[nH]c1=O [DEOXYTHYMIDINE_TRIPHOSPHATE] | – | half-life at 500 µM [2]: 120 min |
| BP(=O)(OC[C@@H]1O[C@H](n2cc(C)c(=O)[nH]c2=O)C[C@H]1N=[N+]=[N-])OP(=O)(O)C(Cl)(Cl)P(=O)(O)O (single isomer, unassigned; diastereomer II) | 74 nM | half-life at 500 µM [2]: > 2880 min; half-life [4]: > 2880 min |
| Cc1cn([C@@H]2C[C@@H](N=[N+]=[N-])[C@H](COP(=O)(O)OP(=O)(O)C(F)(F)P(=O)(O)Nc3ccccc3)O2)c(=O)[nH]c1=O | 254 nM | – |
| BP(=O)(OC[C@@H]1O[C@H](n2cc(C)c(=O)[nH]c2=O)C[C@H]1N=[N+]=[N-])OP(=O)(O)C(F)(F)P(=O)(O)O (single isomer, unassigned; diastereomer I) | 9.5 nM | half-life at 500 µM [2]: > 2880 min; half-life [4]: > 2880 min |
| Cc1cn([C@@H]2C[C@@H](N=[N+]=[N-])[C@H](COP(=O)(O)OP(=O)(O)C(F)(F)P(N)(=O)O)O2)c(=O)[nH]c1=O | 234 nM | – |
| Cc1cn([C@@H]2C[C@@H](N=[N+]=[N-])[C@H](COP(=O)(O)OP(=O)(O)C(F)(F)P(=O)(O)N=[N+]=[N-])O2)c(=O)[nH]c1=O | – | inhibition [3]: 24% |
| Cc1cn([C@@H]2C[C@@H](N=[N+]=[N-])[C@H](COP(=S)(S)OP(=O)(O)C(F)(F)P(=O)(O)O)O2)c(=O)[nH]c1=O (stereo partly drawn) | – | inhibition [3]: 19% |
